Experiment: Toxicity liver stage against HepG2, at 10uM
Assay type: cell-based
Parameters: test concentration 10 uM, cell line HepG2-A16-CD81EGFP
Conditions: human, HepG2-A16-CD81EGFP cells; read-out: INHIBITION
Summary of the method: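 Uninfected HepG2-A16-CD81EGFP cells, 3 × 10^3 per well, 1536-well, plated on prespotted compound at 10 μM final, parasite-free screening media added to match infected plates; puromycin 10 μM positive, DMSO 0.5% negative; run in parallel with 48 h PbLuc assay at 37 °C, 5% CO2; viability by CellTiter-Glo luminescence, normalized to controls.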

| Structure (SMILES) | cytotoxicity at 10 µM |
| --- | --- |
| Cc1cc(CN2C[C@@H]3COC[C@]3(CNC(=O)N(C)C)C2)no1 | -71.4% |
| Cc1nccn1CCCn1cncc1-c1ccc2c(c1)CCCN2C | -4.7% |
| CC(=O)NC1CCCc2c1[nH]c1ccc(F)cc21 (centres undefined) | -4.41% |
| Cc1cccc(-c2noc(C)c2C(=O)NC2CCCOC2)c1 (centres undefined) | 5.2% |
| O=C([C@H]1CC[C@@H]2[C@@H](CCN2c2ncccn2)O1)N1CCCCO1 | 6.46% |
| CN1CCCCC12Cc1ccccc1CN(C(=O)c1ccccc1)C2 (centres undefined) | 7.44% |
| Cc1ccc(C(F)(F)F)cc1C(=O)N[C@H]1CN(CCO)C[C@@H]1C1CC1 | 0.292% |
| CCN(Cc1ccc(OC)c(F)c1)Cc1nc2c(cnn2C)c(=O)[nH]1 | 2.2% |
| CCOc1ccc(CN2CCCC(c3cc4ncccc4[nH]3)C2)cc1 (centres undefined) | 1.18% |
| Cc1ccc(N2CC3(CCN(S(=O)(=O)C4CC4)C3)C2)nn1 | 10.6% |
| CCc1ocnc1C(=O)N1CCOC(CCCC(C)C)C1 (centres undefined) | 4.29% |
| Cc1cc(CN2CC[C@@H]3O[C@@H](c4nnc(C)o4)C[C@H]3C2)no1 | -103% |
| O=C(c1ccccc1)N1CCN(CC(O)c2ccc(F)cc2)CC1 (centres undefined) | -8.24% |
| CN1C(=O)CC(C(=O)O)C12CCN(Cc1cc(F)ccc1Cl)CC2 (centres undefined) | -0.309% |
| CC(=O)N1CCCC2(C1)CN(c1ncc(C)cn1)CCO2 (centres undefined) | 14% |
| Clc1ccc(CN(CCN2CCOCC2)Cc2cccnc2)cc1Cl | -9.96% |
| CC(CC(=O)c1ccco1)NC(=O)c1ccccn1 (centres undefined) | -5.14% |
| O=S(=O)(NC1CCC12CCN(CC1CCOCC1)CC2)c1ccccc1 (centres undefined) | -1.34% |
| CC(C)C(=O)N1CCc2onc(C(=O)NCCN(C)C)c2C1 | 5.56% |
| CCCN(CCN(C)C)C(=O)Cc1cn2ccsc2n1 | 0.27% |
| CCn1cnnc1C1CCN(C(=O)c2ccoc2C)CC1 | -8.04% |
| CCCc1n[nH]c(C2CN(C(=O)c3cncnc3C)CCO2)n1 (centres undefined) | -12.9% |

| Structure (SMILES) | cytotoxicity at 10 µM |
| --- | --- |
| C=C(C)COc1cccc(C(=O)N2CCC3(CC2)CN(C)CCN3C)c1 | -52.4% |
| O=C(c1cccs1)N1CCc2c(nc(N3CCCCC3)[nH]c2=O)C1 | -14.5% |
| O=C([C@@H]1CSCN1)N1CC2(CCNCC2)c2cc(Cl)ccc21 | 4.33% |
| CCc1nc(C2CCCN(C(=O)c3ccccc3F)C2)no1 (centres undefined) | 2.64% |
| Cc1cccc(CN2CCC(c3csc4nccn34)CC2)n1 | 1.54% |
| O=C(NCCc1ccncc1)C1CCN(Cc2ccco2)CC1 | 26.1% |
| O=C(O)COc1ccccc1CN1CCCC1c1ccncn1 (centres undefined) | -29.2% |
| CCC(CC)C(=O)N1CCOC2(COCCN(CC(=O)NC)C2)C1 (centres undefined) | 2.35% |
| O=C(CCc1nnc2ccccn2c1=O)NCc1ccc2c(c1)OCO2 | -0.403% |
| N#Cc1ncn(CCC(=O)Nc2ccc(F)c(F)c2)n1 | -147% |
| CCc1nn(C)c2[nH]nc(NC(=O)c3cccnc3NC(C)C)c12 | 3.07% |
| CCN(CC)C(=O)CCNC(=O)c1c[nH]c2ccc(OC)cc12 | 1.86% |
| CCN(CC)C1CCN(C(=O)NCc2cccc(-n3ccnc3)c2)C1 (centres undefined) | -4.45% |
| O=C1CCCN1CC1CN(C(=O)CC2CCCC2)Cc2nccn2C1 (centres undefined) | 1.47% |
| O=C(Cc1ccc(-n2cnnn2)cc1)Nc1cnn(CC(F)F)c1 | 1.97% |
| O=C(O)c1ccc(S(=O)(=O)Nc2c(F)cccc2-n2cccn2)cc1 | -8.8% |
| Cc1cccc(-c2noc(CN3CCCC(Cn4cncn4)C3)n2)c1 (centres undefined) | -3.51% |
| O=C(NC[C@H]1OC[C@@H](NC2CCCCC2)[C@@H]1O)Nc1ccccc1 | -11.6% |
| Cc1nnc2n1CCN(C(C(=O)NC1CC1)c1ccc(F)cc1)C2 (centres undefined) | -6.6% |
| CCc1cnc(NCC(c2cccnc2)N2CCOCC2)nc1 (centres undefined) | 9.6% |
| CC(=O)N(c1ccc(C)cc1)c1nc(CN2CCCCC2C)cs1 (centres undefined) | -5.65% |
| Cc1cn2c(n1)CCC(NC(=O)CCOc1cccc(F)c1)C2 (centres undefined) | -3.42% |

| Structure (SMILES) | cytotoxicity at 10 µM |
| --- | --- |
| O=c1[nH][nH]cc1-c1ccnc(NCCc2ccc(F)cc2)n1 | 3.44% |
| COc1ccc(-n2ccc(C(=O)NCCN3CCCCC3C)n2)cc1 (centres undefined) | -8.43% |
| CCCc1cc(CNC2CCN(c3cc(C)nc(N)n3)CC2)on1 | -6.17% |
| Cc1ccc(CNC(=O)N2CCCC(NS(C)(=O)=O)C2)cc1 (centres undefined) | 2.73% |
| CCOCCCNC(=O)C(NC(=O)Cc1cccs1)c1ccccc1 (centres undefined) | 12.3% |
| Cc1ccc(C(=O)NCCCNS(C)(=O)=O)c(=O)[nH]1 | -15.3% |
| c1ncn(Cc2cnc3n2CCN(Cc2ccsc2)CC3)n1 | 6.2% |
| Cc1cc(C)n(C2CCN(Cc3c(-c4cc(C)on4)nn(C)c3Cl)C2)n1 (centres undefined) | 3.84% |
| CN(Cc1ccno1)c1nc(C2CCCC2)nc2c1cnn2C | 7.27% |
| CNC(=O)[C@H]1C[C@@H]2CN(C(=O)c3ccccn3)C[C@@H]2N1S(C)(=O)=O | -1.37% |
| CC1(C)CN(C(=O)NCCc2ccn(-c3ccccc3)n2)CCO1 | 2.21% |
| Cc1noc(C)c1CN(C)C(=O)NC1CCN(C2CC2)CC1 | -10.1% |
| Cc1ccc(CNC(=O)CN2CCCC(Cn3cncn3)C2)cc1 (centres undefined) | -11.5% |
| Cc1cc(C)n2ncc(CN3C[C@@H](O)[C@H](Oc4ccccc4)C3)c2n1 | -33% |
| O=C(CCNC(=O)NC1CC1)NCc1ccccc1 | 8.12% |
| c1ccc(-c2nnc3n2CCN(c2nc(C4CC4)ns2)C3)cc1 | 0.38% |
| CN(C)c1no[n+]([O-])c1-c1ccccc1 | 15.8% |
| Cc1noc([C@@H]2C[C@H]3OCC[C@H]3N(Cc3sccc3C)C2)n1 | -69.1% |
| OCCOc1ccccc1CN1CCCC(O)(CO)C1 (centres undefined) | -38.7% |
| CC(C)(C)c1nnc(CN2CCCC2c2noc(C3CC3)n2)o1 (centres undefined) | -2.75% |
| CN(Cc1nccn1CC(F)(F)F)C(=O)c1ccc(F)c(F)c1 | -0.394% |
| CC(C)c1noc(-c2ccc(N(C)C3CCOCC3)nc2)n1 | -17.6% |

| Structure (SMILES) | cytotoxicity at 10 µM |
| --- | --- |
| c1ccc(OCCN2CCCC(c3noc(C4CC4)n3)C2)cc1 (centres undefined) | 2.58% |
| CC(=O)c1cc(C(=O)N2CCC3(CC2)Nc2ccccc2NC3=O)cs1 | 3.54% |
| COC(=O)C1CN(Cc2ccc(-c3ccncc3)cc2F)C[C@@H](C)O1 (some centres undefined) | 1.63% |
| O[C@@H]1CN(CC2=Cc3cc(Cl)ccc3OC2)CC[C@H]1N1CCCCCC1 | 1.9% |
| CN(Cc1ccc(N2CCOCC2)cc1)C(=O)Cn1cccnc1=O | -18.4% |
| CN(C)c1ccc(CNC2=NCCCN2)cc1 | -39.9% |
| O=C(c1ccccn1)N1CCCC(c2ncncc2-c2ccncc2)C1 (centres undefined) | -0.0141% |
| Cc1noc(C)c1CN1CCn2nc(CCC(=O)N3CCCC3)cc2C1 | -4.52% |
| CCc1ccc(CN(C)C(=O)c2cnc3c(c2)nc(N)n3CC)nc1 | -5.55% |
| O=C(Cc1cc(-c2ccc3c(c2)OCO3)on1)NC1CCCC1 | -2.34% |
| COCCN(CC(F)F)c1cc(COC)nc2ncnn12 | 9.08% |
| COCC(=O)N1CCCC1c1ccc(C(=O)NCc2ccccc2Cl)s1 (centres undefined) | -0.909% |
| Cc1nccn1C1CCCN(C(=O)c2cc(Cl)c3c(c2)OCO3)C1 (centres undefined) | -2.78% |
| CCc1ncc(CN2C[C@@H]3CC[C@H]2CN(C(=O)C2CCC2)C3)cn1 | 4.96% |
| Cc1nc(C2CCCN2C(=O)c2ccc(=O)n(C)n2)no1 (centres undefined) | -2.64% |
| Cc1cc(C(=O)N(CC(F)(F)F)C2CCOCC2)c(C)o1 | -0.541% |
| CSc1ncccc1C(=O)N1CCCC1c1ccc(C(=O)N(C)C)s1 (centres undefined) | 6.45% |
| Cc1nnc(CN2CCCCC2c2nc(-c3ccccc3)no2)s1 (centres undefined) | -48.5% |
| COc1cccc(C(O)CN2CCN(c3cccc(C)c3)CC2)c1 (centres undefined) | -3.85% |
| Cc1cc(CN2CCN(c3ccnc(-c4ccccc4)n3)CC2)no1 | -8.92% |
| CN(CC(=O)NCC(F)(F)F)C(=O)c1ccc(=O)[nH]c1 | -4.39% |
| COc1ccc(Cl)cc1CCNC(=O)N(C)CC1CCOC1 (centres undefined) | 7.17% |

| Structure (SMILES) | cytotoxicity at 10 µM |
| --- | --- |
| O=C(NCCc1ccccn1)[C@@H]1CC[C@@H]2[C@@H](CCN2Cc2ccoc2)O1 | 8.21% |
| CCCc1nc(N2CCCCCC2)c2c(n1)c(C)nn2CC | 39.4% |
| CCC(=O)N1CCN(C(=O)NCc2c(C)cc(C)cc2C)CC1 | 6.12% |
| O=C(Cc1cccs1)N1CCC2(CCCN(CC3CCOCC3)C2)C1 (centres undefined) | -144% |
| CS(=O)(=O)N1CC[C@]2(C[C@@H](OCC3CCC3)CO2)C1 | -6.66% |
| Cc1ccc(C(=O)N2CC(=O)N(Cc3cccs3)CC(O)C2)cc1 (centres undefined) | -5.46% |
| CC(=O)N1CC[C@H]2OCC[C@@H](C(=O)Nc3cccnc3C)[C@@H]2C1 | 11.3% |
| CCOc1ncccc1NC(=O)c1ccc(C)s1 | -3.89% |
| O=C(CC1CC1)N1CCn2cc(Cn3cccn3)nc2C1 | -78.5% |
| CC(C)c1nc2n(n1)CC(NCCc1cccs1)CC2 (centres undefined) | -5.71% |
| Cc1sc2ncnc(N3CCC(N(C)Cc4cnn(C)c4)CC3)c2c1C | -2.98% |
| COCCn1cc(NC(=O)C(C)CCc2ccccc2F)ccc1=O (centres undefined) | -3.73% |
| COCCOCC(=O)N(Cc1cccc(C)c1)C(C)C | -12.4% |
| COc1c(CNC2(c3noc(C)n3)CCC2)c(C)nn1C | 4.2% |
| CC(C)Oc1cccc(C(=O)C2CCCN(C(=O)c3ccoc3)C2)c1 (centres undefined) | 1.43% |
| CN(Cc1ccccc1NCc1ncc[nH]1)C(=O)c1cccs1 | -3.21% |
| Cc1ccc(OCC(O)CN(C)CC(=O)Nc2cc(C)on2)c(C)c1 (centres undefined) | -17.3% |
| O=C(c1ccc(Cl)cc1)N1CCC(N2CCCOC2=O)CC1 | 11.1% |
| CC(C)c1nn(CC(=O)N2CCCCC2)c(=O)c2c1cnn2C(C)(C)C | -13.2% |
| CCn1cc(NC(=O)C2CCC(=O)N2Cc2ccc(C)o2)cn1 (centres undefined) | -2.92% |
| CC(=O)Nc1nc(C(=O)NC(C)c2ccncc2)cs1 (centres undefined) | -6.5% |

— ChEMBL document CHEMBL4513216, “Probing the Open Global Health Chemical Diversity Library for Multistage-Active Starting Points for Next-Generation Antimalarials” (ACS Infect Dis, 2020)
